Assay outcomes as filed in PubChem.
Compounds with a hit are over-represented: about 4.7% of the library has one in this group of screens.
aSyn 5UTR inh = 5' untranslated region of α-synuclein, MLPCN primary screen. inhibition, % (tested at 7.5 µM). 300,000 tested, 0.82% active. alpha-synuclein 5'UTR reporter, inhibitor activity; in the data active = inhibition above about 60%;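 also: H4 neuroglioblastoma cells stably carrying SNCA 5'UTR luciferase fusion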
IMP-1 inh = blocks Pseudomonas aeruginosa IMP-1 metallo-beta-lactamase. inhibition, % at 5.6 µM. AID 1556. purified IMP-1, nitrocefin hydrolysis, epi-absorbance fluorescence. 290,000 tested, 0.45% active;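 active = inhibition above the mean plus 3 SD of all compounds in the same screening run, cut at about 4.5% in these data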
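System: Purified IMP-1 | Read-out basis: Percent enzyme inhibition | Controls: IMP-1 with DMSO as 0%, enzyme-free DMSO as 100% | Replicates: One well per compound | Doses: 5.6 µM nominal single concentration | Detection: Epi-absorbance fluorescence, 480 nm excitation, 530 nm emission | Incubation: 25 °C, 15 min preincubation, 25 min reaction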
Jurkat NFkB inh = lowers PMA/ionomycin-induced NF-kB signal in Jurkat cells; 330,000 tested, 0.53% active; AID 435003; inhibition, % at 4 µM; PMA/ionomycin-induced NF-kB luciferase reporter, luminescence; in the data active = inhibition above about 50%
Mdm2-MdmX inh = human Mdm2/MdmX binding inhibition. SaOS-2 split-luciferase Mdm2/MdmX complementation, luminescence. O15151+Q00987. inhibition, % at 8 µM. 330,000 tested, 3% active. AID 485346;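 active = inhibition of at least 50% at 8 µM in the primary screen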
Target sequence (O15151 whole entry, looked up): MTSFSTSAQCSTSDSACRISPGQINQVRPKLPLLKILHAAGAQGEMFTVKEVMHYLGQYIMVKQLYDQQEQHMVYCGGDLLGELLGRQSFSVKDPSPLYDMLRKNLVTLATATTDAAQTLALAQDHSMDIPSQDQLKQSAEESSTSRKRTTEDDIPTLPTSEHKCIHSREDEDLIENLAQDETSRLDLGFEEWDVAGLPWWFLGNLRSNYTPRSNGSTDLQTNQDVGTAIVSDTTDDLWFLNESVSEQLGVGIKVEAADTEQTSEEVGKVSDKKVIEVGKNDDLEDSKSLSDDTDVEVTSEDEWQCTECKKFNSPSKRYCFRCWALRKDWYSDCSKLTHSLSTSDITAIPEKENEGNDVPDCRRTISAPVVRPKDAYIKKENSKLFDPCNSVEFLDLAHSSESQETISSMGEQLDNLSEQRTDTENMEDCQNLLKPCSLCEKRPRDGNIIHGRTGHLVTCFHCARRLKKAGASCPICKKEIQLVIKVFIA
Target sequence (Q00987 whole entry, looked up): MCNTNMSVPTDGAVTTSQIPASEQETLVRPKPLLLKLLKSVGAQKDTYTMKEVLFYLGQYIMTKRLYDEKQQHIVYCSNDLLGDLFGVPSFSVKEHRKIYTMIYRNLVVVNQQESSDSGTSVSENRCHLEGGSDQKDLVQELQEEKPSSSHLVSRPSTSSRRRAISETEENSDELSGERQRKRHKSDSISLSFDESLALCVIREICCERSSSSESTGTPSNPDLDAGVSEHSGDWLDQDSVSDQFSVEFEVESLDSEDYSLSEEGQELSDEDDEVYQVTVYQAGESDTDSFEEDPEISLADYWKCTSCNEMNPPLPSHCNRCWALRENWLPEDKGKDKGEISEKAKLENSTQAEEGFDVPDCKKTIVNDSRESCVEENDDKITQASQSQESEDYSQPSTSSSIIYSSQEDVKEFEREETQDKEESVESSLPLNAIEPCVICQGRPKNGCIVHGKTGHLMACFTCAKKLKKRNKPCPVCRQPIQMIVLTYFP
VIM-2 inh = blocks Pseudomonas aeruginosa VIM-2 metallo-beta-lactamase | 290,000 tested, 0.89% active | purified VIM-2, nitrocefin hydrolysis, epi-absorbance fluorescence | AID 1527 | inhibition, % at 5.6 µM;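 active = inhibition above the mean of all tested compounds plus 3 SD, cutoff set per screening run, cut at about 7.5% in these data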;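 also: red hydrolysis product quenches plate fluorescence so inhibitors raise well fluorescence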
697 NFkB inh = inhibitors of the PMA/ionomycin-induced NF-kB reporter in 697 B cells; 697 B-cell NF-kB luciferase reporter, 16 h; inhibition, % at 4 µM; 330,000 tested, 0.33% active; in the data active = inhibition above about 35%
Mdm2-MdmX conf = confirmation of human Mdm2/MdmX interaction inhibitors; shares compounds with Mdm2-MdmX inh; Mdm2-MdmX binding, luminescent assay; inhibition, % at 8 µM; 10,000 tested, 55% active; AID 489028; in the data active = inhibition above about 40%
FLuc counter = full-length luciferase inhibition in Mdm2/MdmX counter-screen; shares compounds with Mdm2-MdmX inh; SaOS-2 full-length luciferase counterscreen, luminescence; inhibition, % at 8 µM; 6,200 tested, 77% active;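 active = mean inhibition at 8 µM reaching about 37%, which flags the compound as non-specific, limit read from the data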;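 also: p53-null SaOS-2 cells with luciferase driven by a doxycycline-inducible promoter; compound on cells about two nights before reading with doxycycline added after day one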
Each line names hits and unclear results; the compound was inactive in the other large screens (follow-up assays come after a bar, where shown).

COc1ccc(-c2[nH]n(-c3ccc([N+](=O)[O-])cc3)c(=O)c2C=NCc2ccc(F)cc2)cc1	Mdm2-MdmX inh 80 | Mdm2-MdmX conf inactive
O=c1cc(-c2ccccc2Cl)oc2c([N+](=O)[O-])c(O)cc(O)c12	Mdm2-MdmX inh 83 | Mdm2-MdmX conf 76 | FLuc counter inactive
N/C(=N\NC(=O)c1sccc1OCc1ccc(Cl)cc1Cl)c1ccccn1	Mdm2-MdmX inh 62 | Mdm2-MdmX conf 65 | FLuc counter inactive
Cc1cc(NCCOCCO)n2ncc(-c3ccc(Cl)cc3)c2n1	Mdm2-MdmX inh 61.2 | Mdm2-MdmX conf 53.5 | FLuc counter 58.7
CCOC(=O)N1CCN(C(=O)c2ccc3c(Cl)c4c(nc3c2)CCCC4)CC1	none
Cc1cc(C(=O)CSc2ccc(F)cc2)cc(C)c1OC(=S)N(C)C	Mdm2-MdmX inh 58 | Mdm2-MdmX conf 84 | FLuc counter 107
CC(C)(C)NC(=O)C[C@H]1C[C@H](C(=O)N2CCOCC2)[C@@]2(CCC3CCCC3)c3[nH]c4cc(-c5ccco5)ccc4c3CCN2C1=O	Mdm2-MdmX inh 73 (no result: aSyn 5UTR inh, IMP-1 inh, Jurkat NFkB inh, VIM-2 inh) | Mdm2-MdmX conf inactive
Cc1cc(NC(=O)c2ccc(C#N)cc2)n(-c2ccccn2)n1	Mdm2-MdmX inh 63 | Mdm2-MdmX conf inactive
O=C(NC1CCCC1)C(c1cccnc1)N(C(=O)c1csnn1)c1ccccc1Cl (configuration not stated)	none
Cc1ncsc1CCSc1n[nH]c(=O)n1-c1ccccc1	none
CN(Cc1ccccc1F)C(=O)c1ccc2c(=O)n3c(nc2c1)CCC3	none (no result: IMP-1 inh, VIM-2 inh)
O=[N+]([O-])c1cc(Br)c(Nc2ccccc2)c([N+](=O)[O-])c1	Mdm2-MdmX inh 92 | Mdm2-MdmX conf 50 | FLuc counter 79
CC(NC(=O)CSc1nc2sc3c(c2c(=O)n1-c1ccccc1)CCCC3)c1ccccc1 (configuration not stated)	Mdm2-MdmX inh 51 | Mdm2-MdmX conf inactive
O=C(CSc1nc2ccccc2nc1N1CCCCC1)N1CCN(c2ccccc2)CC1	none
CN1CCN(C(=O)c2cccn(Cc3ccc(C(F)(F)F)cc3)c2=O)CC1	none
COc1cc(OC)cc(C(=O)NC(C(=O)NCCc2ccccn2)C(C)C)c1 (configuration not stated)	none (no result: aSyn 5UTR inh, IMP-1 inh, VIM-2 inh)
CCc1cc(=O)oc2cc(C)cc(OCC(=O)NC3CC3)c12	none
COc1cccc(N2CC(O)Cn3c2nc2c3c(=O)[nH]c(=O)n2C)c1 (configuration not stated)	none
COC(=O)c1cc(S(=O)(=O)NCC2CCN(CCc3cccs3)CC2)cn1C	none
COc1ccc(CCNC(=O)CSCC(=O)Nc2cc(S(C)(=O)=O)ccc2Cl)cc1	none (no result: aSyn 5UTR inh, IMP-1 inh, VIM-2 inh)
O=C(O)COc1ccc(NC(=O)c2ccc3c(c2)C(=O)N(Cc2ccccc2)C3=O)cc1	none
COc1ccc(C=C(c2nc3ccccc3s2)c2nc3ccccc3s2)cc1O	Mdm2-MdmX inh 58 | Mdm2-MdmX conf 45 | FLuc counter 63
CC1CN(C(=O)c2cc3cc(F)ccc3[nH]2)CC(C)O1 (configuration not stated)	none
CC1CCN(C(=O)COC(=O)c2ccc(Cl)nc2)CC1	none (no result: aSyn 5UTR inh, IMP-1 inh, VIM-2 inh)
Cc1nn(Cc2c(Cl)cccc2Cl)c(Cl)c1/C=C/C(=O)OCC(=O)NCC(F)(F)F	Mdm2-MdmX inh 79 | Mdm2-MdmX conf inactive
COc1ccc(-c2nn(-c3ccccc3)cc2C(=O)N2c3ccc(C)cc3C3CN(C)CCC32)cc1 (configuration not stated)	Mdm2-MdmX inh 53.9 | Mdm2-MdmX conf inactive | FLuc counter 73.8
CCCN1C(C)C(C(=O)OCC)=CN(Cc2cccc(I)c2)S1(=O)=O (configuration not stated)	none (no result: aSyn 5UTR inh, IMP-1 inh, Jurkat NFkB inh, VIM-2 inh)
CN1CCN(CC/C=C2/c3ccccc3Sc3ccc(S(=O)(=O)N(C)C)cc32)CC1	Mdm2-MdmX inh 67 | Mdm2-MdmX conf inactive
O=C(CSc1nc(O)c(C2CCCCC2)c(=O)[nH]1)Nc1ccc(F)cc1	none
O=C(NCCOc1ccc(Cl)cc1)c1cccc(S(=O)(=O)N2CCCC2)c1	none (no result: aSyn 5UTR inh, IMP-1 inh, VIM-2 inh)
Cc1cc(O)c(-c2cc(C(=O)Nc3ccc(S(=O)(=O)N4CCOCC4)cc3)[nH]n2)cc1C	none
COc1ccc(Nc2nnc(SC(C(=O)Nc3cc(C)ccc3C)c3ccccc3)s2)cc1 (configuration not stated)	Mdm2-MdmX inh 84 | Mdm2-MdmX conf inactive
Cc1c(Cl)cccc1N=C1SCCN1C(=O)CN1C(=O)NC2(CCCC2)C1=O	Mdm2-MdmX inh 78 (no result: IMP-1 inh, VIM-2 inh) | Mdm2-MdmX conf 45 | FLuc counter 69
Oc1ccc(-c2cc(-c3ccc(O)cc3)nc(-c3ccccc3)n2)cc1	Mdm2-MdmX inh 83 | Mdm2-MdmX conf inactive
COc1ccc(S(=O)(=O)N(CC(=O)NCc2ccncc2)c2ccc(C)cc2)cc1Br	none
Nc1ccc(C(=O)N/N=C/c2cn(Cc3ccccc3)c3ccccc23)cc1	none
Cc1nc(N2CCN(C)CC2)c2cc(-c3ccccc3)sc2n1	none
Cc1cc(NC(=O)CSCCO)no1	none
Cc1ccc2cc3cc(C(=O)NCCCN4CCCC4)oc3nc2c1	none
NNc1ncnc2sc3c(c12)CCC3	none
CN1CCN(C(c2ccc(C(F)(F)F)cc2)c2cc(Cl)c3cccnc3c2O)CC1 (configuration not stated)	Mdm2-MdmX inh 86 | Mdm2-MdmX conf 81 | FLuc counter inactive
Cc1ccc(NC(=O)CCCC(=O)OC(C)C(=O)c2ccccc2)cc1 (configuration not stated)	none
Cc1ccc(C(=O)O/N=C/c2c(N3CCOCC3)n(C)c3ccccc23)cc1	aSyn 5UTR inh 77, Mdm2-MdmX inh 51 | Mdm2-MdmX conf 40 | FLuc counter inactive
CC(OC(=O)C1CC1)C(=O)Nc1cc(Cl)cc(Cl)c1 (configuration not stated)	none (no result: aSyn 5UTR inh, IMP-1 inh, VIM-2 inh)
Cc1nnc2c3ccccc3c(-c3cccc4ccccc34)nn12	none (no result: aSyn 5UTR inh, Jurkat NFkB inh, Mdm2-MdmX inh, 697 NFkB inh)
N/C(Cc1ccc([N+](=O)[O-])cc1)=N\OC(=O)c1ccc2ccccc2c1	Mdm2-MdmX inh 88 | Mdm2-MdmX conf inactive | FLuc counter 61
COc1ccc2[nH]c3c(c2c1)CC(C)NC3=O (configuration not stated)	Mdm2-MdmX inh 78 | Mdm2-MdmX conf 74 | FLuc counter inactive
O=C(Nc1cccc(-c2nc3ccccc3o2)c1)c1ccc(N2C(=O)C3C4C=CC(C4)C3C2=O)cc1 (configuration not stated)	aSyn 5UTR inh 88, Mdm2-MdmX inh 59 | Mdm2-MdmX conf inactive
CN(Cc1cn(Cc2ccccc2)nc1-c1ccc2c(c1)OCO2)Cc1nccn1C	none
CCOC(=O)Cn1nnnc1CN(Cc1cccs1)Cc1cc2cc(C)ccc2[nH]c1=O	none
C=CCn1c(O)c(N=NC(=S)Nc2cccc(C)c2)c2ccccc21	aSyn 5UTR inh 93.6, Mdm2-MdmX inh 61.0 | Mdm2-MdmX conf 55.4 | FLuc counter inactive
